What all share (type): functional
The subject of experiment [1] is Candida parapsilosis. As to the kind of experiment: Antifungal activity against Candida parapsilosis ATCC 22019 after 48 hrs. The following applies: Lodderomyces parapsilosis, ATCC 22019, 48 h. Summed up:
(§1)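 Broth microdilution after modified CLSI M27-A in SG minimal medium (yeast nitrogen base without amino acids, 2% glucose). Compounds dissolved in DMSO (1 mg/mL), diluted 10-fold in SG, then 30 final concentrations from 97.5 to 0.0025 µg/mL. About 5 × 10³ cells/well, in triplicate. Incubated at 30 °C for 48 h, OD 655 nm read as % of DMSO control; MIC50 by probit analysis of mean values.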

Experiment [2] relates to Candida parapsilosis. As to the kind of experiment: Antifungal activity against Candida parapsilosis PYCC 2545 after 48 hrs. The following applies: Lodderomyces parapsilosis, PYCC 2545, 48 h. Summed up: as §1
Experiment [3] concerns Candida albicans. As to the kind of experiment: Antifungal activity against Candida albicans ATCC 90028 after 48 hrs. The following applies: ATCC 90028, 48 h. Summed up:
as §1

Experiment [4] deals with Candida albicans. As to the kind of experiment: Antifungal activity against Candida albicans PYCC 3436 after 48 hrs. The following applies: PYCC 3436, 48 h. Summed up: as §1
The next experiment relates to Pichia kudriavzevii. As to the kind of experiment: Antifungal activity against Candida krusei PYCC 3341 after 48 hrs. The following applies: PYCC 3341, 48 h. Summed up:
as §1

The next experiment relates to Nakaseomyces glabratus. As to the kind of experiment: Antifungal activity against Candida glabrata PYCC 2418 after 48 hrs. The following applies: PYCC 2418, 48 h. In outline:
as §1

≈ marks a conversion by molar mass, not a printed value.

In ChEMBL document CHEMBL1153135, “Reaction of naphthoquinones with substituted nitromethanes. Facile synthesis and antifungal activity of naphtho[2,3-d]isoxazole-4,9-diones” (2010) one finds MIC50 data, which are given here for eight compounds.

The MIC50 is the lowest concentration that inhibits either 50% of growth or 50% of the strains tested, depending on the study. Low readings indicate higher susceptibility, high ones lower susceptibility. As to `CCOC1=C(Cl)C(=O)c2ccccc2C1=O`, the MIC50 against Candida parapsilosis [1] came to 40.4 µM (≈ 9.56 µg/mL); in the experiment on Candida parapsilosis [2] it was 48.3 µM (≈ 11.4 µg/mL); against Candida albicans [3], 202 µM (≈ 47.9 µg/mL); in the experiment on Candida albicans [4] it was 9.5 µM (≈ 2.25 µg/mL); in the experiment on Pichia kudriavzevii it was 3.9 µM (≈ 0.923 µg/mL); in the experiment with Nakaseomyces glabratus, 3.8 µM (≈ 0.899 µg/mL).
Turning to `COC1=C(Cl)C(=O)c2ccccc2C1=O`, the MIC50 in the experiment with Candida parapsilosis [1] was 4.7 µM (≈ 1.05 µg/mL); against Candida parapsilosis [2], 5.3 µM (≈ 1.18 µg/mL); with Candida albicans [3], 73.9 µM (≈ 16.5 µg/mL); against Candida albicans [4] it was 10.4 µM (≈ 2.32 µg/mL); with Pichia kudriavzevii, 4.6 µM (≈ 1.02 µg/mL); against Nakaseomyces glabratus it was 16.7 µM (≈ 3.72 µg/mL).
As for `CCOC(=O)CC1=C(Br)C(=O)c2ccccc2C1=O`, the MIC50 with Candida parapsilosis [1] amounted to 3.2 µM (≈ 1.03 µg/mL); against Candida parapsilosis [2], 1.1 µM (≈ 0.355 µg/mL); against Candida albicans [3], 4.5 µM (≈ 1.45 µg/mL); in the experiment on Candida albicans [4], 0.9 µM (≈ 0.291 µg/mL); with Nakaseomyces glabratus, 12 µM (≈ 3.88 µg/mL).
As to `O=C1c2ccccc2C(=O)c2c(S(=O)(=O)c3ccccc3)noc21`, the MIC50 was found to be 6.1 µM (≈ 2.07 µg/mL) against Candida parapsilosis [1]; 1.6 µM (≈ 0.543 µg/mL) against Candida parapsilosis [2]; 56.7 µM (≈ 19.2 µg/mL) against Candida albicans [3]; 2.5 µM (≈ 0.848 µg/mL) with Candida albicans [4]; 9.7 µM (≈ 3.29 µg/mL) against Pichia kudriavzevii; 1.5 µM (≈ 0.509 µg/mL) in the experiment on Nakaseomyces glabratus.
On to `CCOC(=O)c1noc2c1C(=O)c1ccccc1C2=O`, for which the MIC50 came out at 1.7 µM (≈ 0.461 µg/mL) with Candida parapsilosis [1]; 0.6 µM (≈ 0.163 µg/mL) against Candida parapsilosis [2]; 11.5 µM (≈ 3.12 µg/mL) in the experiment on Candida albicans [3]; 1.8 µM (≈ 0.488 µg/mL) against Candida albicans [4]; 2.3 µM (≈ 0.624 µg/mL) against Pichia kudriavzevii; 0.6 µM (≈ 0.163 µg/mL) against Nakaseomyces glabratus.
Turning to `O=C(c1ccccc1)c1noc2c1C(=O)c1ccccc1C2=O`, the MIC50 was 3.3 µM (≈ 1 µg/mL) with Candida parapsilosis [1]; 13.2 µM (≈ 4 µg/mL) against Candida parapsilosis [2]; 71.2 µM (≈ 21.6 µg/mL) against Candida albicans [3]; 1.6 µM (≈ 0.485 µg/mL) against Candida albicans [4]; 21.2 µM (≈ 6.43 µg/mL) in the experiment on Pichia kudriavzevii; 47.6 µM (≈ 14.4 µg/mL) in the experiment with Nakaseomyces glabratus.
As for `COC(=O)c1noc2c1C(=O)c1ccccc1C2=O`, the MIC50 with Candida parapsilosis [1] is 1.8 µM (≈ 0.463 µg/mL); against Candida parapsilosis [2], 1.3 µM (≈ 0.334 µg/mL); in the experiment with Candida albicans [3], 12.2 µM (≈ 3.14 µg/mL); in the experiment with Candida albicans [4], 0.7 µM (≈ 0.18 µg/mL); with Pichia kudriavzevii, 2.4 µM (≈ 0.617 µg/mL); with Nakaseomyces glabratus, 2.6 µM (≈ 0.669 µg/mL).
`C[C@@H]1[C@H](O)[C@@H](C)/C=C/C=C/C=C/C=C/C=C/C=C/C=C/[C@H](O[C@@H]2O[C@H](C)[C@@H](O)[C@H](N)[C@@H]2O)C[C@@H]2O[C@](O)(C[C@@H](O)C[C@@H](O)[C@H](O)CC[C@@H](O)C[C@@H](O)CC(=O)O[C@H]1C)C[C@H](O)[C@H]2C(=O)O` [AMPHOTERICIN B]: the MIC50 against Candida parapsilosis [1] came to 0.5 µM (≈ 0.462 µg/mL); in the experiment on Candida parapsilosis [2] it was 0.5 µM (≈ 0.462 µg/mL); with Candida albicans [3], 1.2 µM (≈ 1.11 µg/mL); with Candida albicans [4], 0.5 µM (≈ 0.462 µg/mL); against Pichia kudriavzevii, 1 µM (≈ 0.924 µg/mL); in the experiment with Nakaseomyces glabratus it was 0.4 µM (≈ 0.37 µg/mL).
